From ChEMBL document CHEMBL5230083, “Novel 2, 5-diketopiperazine derivatives as potent selective histone deacetylase 6 inhibitors: Rational design, synthesis and antiproliferative activity” (Eur J Med Chem, 2020)
Active and inactive are the calls of the source. No cut-off for these calls is given here.

Legend:
Histone deacetylase 1 = Histone deacetylase 1 (Homo sapiens, UniProt Q13547); test: Inhibition of HDAC1 (unknown origin) using Fluor de lys as substrate by fluorescence based analysis
DU-145 = test: Antiproliferative activity against human DU-145 cells assessed as cell growth at 10 uM incubated for 48 hrs by SRB assay relative to control; format: functional; conditions: read-out: Activity
How it was run: (§1)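 Single-concentration screen at 10 μM run by NCI on its NCI-60 human tumour panel (blood, lung, colon, CNS, melanoma, ovary, kidney, prostate, breast), following the NCI-60 published methodology. Read-out is growth percent relative to untreated cells.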

OVCAR-3 = test: Antiproliferative activity against human OVCAR-3 cells assessed as cell growth at 10 uM incubated for 48 hrs by SRB assay relative to control; format: functional; conditions: read-out: Activity; how it was run: as §1
SNB-75 = test: Antiproliferative activity against human SNB-75 cells assessed as cell growth at 10 uM incubated for 48 hrs by SRB assay relative to control; format: functional; conditions: read-out: Activity
How it was run: (§2)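 NCI-60 single-dose screen: compounds tested at 10 μM, and growth percent of each cell line calculated. The full method follows the NCI DTP protocol.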

A549 [1] = test: Antiproliferative activity against human A549 cells assessed as inhibition of cell growth incubated for 72 hrs in presence of adriamycin by alamar blue assay; format: functional, cell-based; conditions: A549, 72 h
How it was run: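 Alamar blue assay in IMDM/20% FBS at 37 °C, 5% CO2. Cells were exposed to the two agents together for 72 h, with 5–6 h Alamar blue and fluorescence at 530/590 nm. IC50 in combination was determined. CI50 = IC50Ac/IC50As + IC50Bc/IC50Bs, comparing combination with single-agent IC50s.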

LOX IMVI = test: Antiproliferative activity against human LOX IMVI cells assessed as cell growth at 10 uM incubated for 48 hrs by SRB assay relative to control; format: functional; conditions: read-out: Activity; how it was run: as §1
786-0 = test: Antiproliferative activity against human 786-0 cells assessed as cell growth at 10 uM incubated for 48 hrs by SRB assay relative to control; format: functional; conditions: read-out: Activity; how it was run: as §1
SW-620 = test: Antiproliferative activity against human SW620 cells assessed as cell growth at 10 uM incubated for 48 hrs by SRB assay relative to control; format: functional; conditions: read-out: Activity; how it was run: as §2
[2] = Microsomal stability in human liver microsomes assessed as half life at 0.5 uM prewarmed for 5 mins followed by NADPH addition and measured for 90 mins by LC-MS/MS analysis; format: ADME, Microsome; conditions: time 95 min
How it was run: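 Incubation held 0.8 mg/mL human liver microsomes, MgCl2, potassium phosphate buffer pH 7.4 and 0.5 μM compound. After 5 min prewarming at 37 °C, NADPH started the reaction.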

RPMI-8226 [3] = test: Antiproliferative activity against human RPMI-8226 cells assessed as cell growth at 10 uM incubated for 48 hrs by SRB assay relative to control; format: functional; conditions: read-out: Activity; how it was run: as §1
NCI-H322M = test: Antiproliferative activity against human NCI-H322M cells assessed as cell growth at 10 uM incubated for 48 hrs by SRB assay relative to control; format: functional; conditions: read-out: Activity; how it was run: as §1
OVCAR-4 = test: Antiproliferative activity against human OVCAR-4 cells assessed as cell growth at 10 uM incubated for 48 hrs by SRB assay relative to control; format: functional; conditions: read-out: Activity; how it was run: as §1
Homo sapiens [4] = species: Homo sapiens; test: Selectivity index, ratio of IC50 for inhibition of HDAC1 (unknown origin) to IC50 for inhibition of HDAC6 (unknown origin)
How it was run: (§3)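 Ratio of IC50 values, each from a Fluor de Lys fluorogenic HDAC assay run in duplicate.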

A549 [5] = test: Synergistic antiproliferative activity against human A549 cells assessed as combination index incubated for 72 hrs presence of adriamycin by alamar blue assay; format: functional
COLO 205 = test: Antiproliferative activity against human COLO 205 cells assessed as cell growth at 10 uM incubated for 48 hrs by SRB assay relative to control; format: functional; conditions: read-out: Activity; how it was run: as §1
RPMI-8226 [6] = test: cells; format: functional, cell-based; conditions: Homo sapiens, RPMI-8226, 72 h
A498 = test: Antiproliferative activity against human A498 cells assessed as cell growth at 10 uM incubated for 48 hrs by SRB assay relative to control; format: functional; conditions: read-out: Activity; how it was run: as §1
Homo sapiens [7] = species: Homo sapiens; test: Selectivity index, ratio of IC50 for inhibition of HDAC8 (unknown origin) to IC50 for inhibition of HDAC6 (unknown origin); how it was run: as §3
T47D = test: Antiproliferative activity against human T47D cells assessed as cell growth at 10 uM incubated for 48 hrs by SRB assay relative to control; format: functional; conditions: read-out: Activity; how it was run: as §2
HCC 2998 = test: Antiproliferative activity against human HCC 2998 cells assessed as cell growth at 10 uM incubated for 48 hrs by SRB assay relative to control; format: functional; conditions: read-out: Activity; how it was run: as §1
NCI/ADR-RES = test: Antiproliferative activity against human NCI/ADR-RES cells assessed as cell growth at 10 uM incubated for 48 hrs by SRB assay relative to control; format: functional; conditions: read-out: Activity; how it was run: as §1
SF-295 = test: Antiproliferative activity against human SF-295 cells assessed as cell growth at 10 uM incubated for 48 hrs by SRB assay relative to control; format: functional; conditions: read-out: Activity; how it was run: as §1
MDA-MB-231 = test: Antiproliferative activity against human MDA-MB-231 cells assessed as cell growth at 10 uM incubated for 48 hrs by SRB assay relative to control; format: functional; conditions: read-out: Activity; how it was run: as §1
Histone deacetylase 5 = Histone deacetylase 5 (Homo sapiens, UniProt Q9UQL6); test: Inhibition of HDAC5 (unknown origin) using Fluor de lys as substrate by fluorescence based analysis
Histone deacetylase 4 = Histone deacetylase 4 (Homo sapiens, UniProt P56524); test: Inhibition of HDAC4 (unknown origin) using Fluor de lys as substrate by fluorescence based analysis
Histone deacetylase 11 = Histone deacetylase 11 (Homo sapiens, UniProt Q96DB2); test: Inhibition of HDAC11 (unknown origin) using Fluor de lys as substrate by fluorescence based analysis
Chain of Histone deacetylase 11 (Q96DB2 whole entry): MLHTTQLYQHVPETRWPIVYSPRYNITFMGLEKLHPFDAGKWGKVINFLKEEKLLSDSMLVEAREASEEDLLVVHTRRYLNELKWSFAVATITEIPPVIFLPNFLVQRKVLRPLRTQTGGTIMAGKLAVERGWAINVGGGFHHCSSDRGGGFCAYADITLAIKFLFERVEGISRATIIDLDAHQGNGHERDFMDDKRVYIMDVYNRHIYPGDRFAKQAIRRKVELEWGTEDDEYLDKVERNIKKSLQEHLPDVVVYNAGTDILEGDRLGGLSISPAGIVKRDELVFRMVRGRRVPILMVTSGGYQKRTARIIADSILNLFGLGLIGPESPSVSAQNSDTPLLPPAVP

[8] = target: Polyamine deacetylase HDAC10 (Homo sapiens, UniProt Q969S8); test: Inhibition of HDAC10 (unknown origin) incubated for 1 hr by TR-FRET analysis
Chain of Polyamine deacetylase HDAC10 (Q969S8 whole entry): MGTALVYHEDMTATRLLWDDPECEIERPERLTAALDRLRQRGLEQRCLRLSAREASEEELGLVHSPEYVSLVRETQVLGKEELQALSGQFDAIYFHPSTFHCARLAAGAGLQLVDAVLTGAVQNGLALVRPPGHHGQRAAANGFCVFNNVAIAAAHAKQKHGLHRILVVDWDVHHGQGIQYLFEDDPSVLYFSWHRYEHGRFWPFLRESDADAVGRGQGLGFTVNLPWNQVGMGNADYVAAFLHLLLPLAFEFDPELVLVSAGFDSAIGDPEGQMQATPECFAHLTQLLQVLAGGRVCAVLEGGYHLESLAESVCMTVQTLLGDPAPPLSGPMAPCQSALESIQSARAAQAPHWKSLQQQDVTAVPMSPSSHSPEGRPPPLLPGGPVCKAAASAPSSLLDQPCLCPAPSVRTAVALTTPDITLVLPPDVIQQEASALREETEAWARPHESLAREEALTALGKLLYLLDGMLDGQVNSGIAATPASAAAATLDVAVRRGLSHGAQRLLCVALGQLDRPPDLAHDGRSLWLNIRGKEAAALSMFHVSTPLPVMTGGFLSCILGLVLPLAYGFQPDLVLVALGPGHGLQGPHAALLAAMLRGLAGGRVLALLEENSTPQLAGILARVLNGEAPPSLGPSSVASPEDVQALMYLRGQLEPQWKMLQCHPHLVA

[9] = target: Histone deacetylase 3 (Homo sapiens) (UniProt O15379); test: Inhibition of HDAC3 (unknown origin) using Fluor de lys as substrate by fluorescence based analysis
Chain of Histone deacetylase 3 (Homo sapiens) (O15379 whole entry): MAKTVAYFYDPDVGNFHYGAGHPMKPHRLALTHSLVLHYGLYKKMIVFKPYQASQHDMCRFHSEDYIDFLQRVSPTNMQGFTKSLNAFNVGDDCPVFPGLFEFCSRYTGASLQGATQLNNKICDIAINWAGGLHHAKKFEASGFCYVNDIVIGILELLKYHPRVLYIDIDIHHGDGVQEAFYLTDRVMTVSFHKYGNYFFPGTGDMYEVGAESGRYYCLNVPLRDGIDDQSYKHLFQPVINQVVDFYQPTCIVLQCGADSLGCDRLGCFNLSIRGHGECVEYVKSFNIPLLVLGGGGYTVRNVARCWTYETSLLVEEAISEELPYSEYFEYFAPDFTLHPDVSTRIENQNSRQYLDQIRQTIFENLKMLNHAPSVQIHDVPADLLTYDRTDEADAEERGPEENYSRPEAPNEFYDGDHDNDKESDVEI
How it was run: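 Fluor de Lys fluorogenic substrate/developer activity assay, run by a contract lab. […] Experiments were run in duplicate.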

NCI-H226 = test: Antiproliferative activity against human NCI-H226 cells assessed as cell growth at 10 uM incubated for 48 hrs by SRB assay relative to control; format: functional; conditions: read-out: Activity; how it was run: as §1
Histone deacetylase 9 = Histone deacetylase 9 (Homo sapiens, UniProt Q9UKV0); test: Inhibition of HDAC9 (unknown origin) using Fluor de lys as substrate by fluorescence based analysis
Chain of Histone deacetylase 9 (Q9UKV0 whole entry): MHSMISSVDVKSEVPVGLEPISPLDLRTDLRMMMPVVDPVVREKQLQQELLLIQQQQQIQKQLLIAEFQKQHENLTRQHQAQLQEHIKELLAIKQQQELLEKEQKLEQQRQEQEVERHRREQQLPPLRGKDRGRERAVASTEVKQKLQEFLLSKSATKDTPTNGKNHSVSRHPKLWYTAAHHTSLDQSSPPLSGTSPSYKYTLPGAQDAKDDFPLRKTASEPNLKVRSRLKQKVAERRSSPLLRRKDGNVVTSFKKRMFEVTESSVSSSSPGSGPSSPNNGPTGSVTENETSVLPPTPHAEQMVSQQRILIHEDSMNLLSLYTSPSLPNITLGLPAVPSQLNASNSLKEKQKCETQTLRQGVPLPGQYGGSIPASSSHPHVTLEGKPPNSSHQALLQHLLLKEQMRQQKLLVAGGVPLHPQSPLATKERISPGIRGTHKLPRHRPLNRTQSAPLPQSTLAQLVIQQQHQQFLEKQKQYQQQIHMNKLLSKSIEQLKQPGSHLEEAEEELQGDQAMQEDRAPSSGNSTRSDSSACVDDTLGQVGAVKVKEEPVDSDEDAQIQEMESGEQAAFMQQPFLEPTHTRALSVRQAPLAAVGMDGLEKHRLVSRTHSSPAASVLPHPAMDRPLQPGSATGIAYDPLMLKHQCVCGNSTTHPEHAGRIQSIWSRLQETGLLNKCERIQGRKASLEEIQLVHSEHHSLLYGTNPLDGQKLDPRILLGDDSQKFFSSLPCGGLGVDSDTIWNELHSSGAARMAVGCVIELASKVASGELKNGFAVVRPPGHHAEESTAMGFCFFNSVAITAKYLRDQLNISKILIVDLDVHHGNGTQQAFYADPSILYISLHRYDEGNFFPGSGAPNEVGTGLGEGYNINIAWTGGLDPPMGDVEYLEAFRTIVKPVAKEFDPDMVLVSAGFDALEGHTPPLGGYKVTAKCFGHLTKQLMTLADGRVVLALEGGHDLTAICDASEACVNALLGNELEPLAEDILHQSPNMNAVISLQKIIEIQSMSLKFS

[10] = target: Protein deacetylase HDAC6 (Homo sapiens) (UniProt Q9UBN7); test: Inhibition of HDAC6 in human HCT-116 cells assessed as increase in acetylated alpha-tubulin level incubated for 24 hrs by Western blot analysis; format: cell-based; conditions: dose 0.1-10 µM
Chain of Protein deacetylase HDAC6 (Homo sapiens) (Q9UBN7 whole entry): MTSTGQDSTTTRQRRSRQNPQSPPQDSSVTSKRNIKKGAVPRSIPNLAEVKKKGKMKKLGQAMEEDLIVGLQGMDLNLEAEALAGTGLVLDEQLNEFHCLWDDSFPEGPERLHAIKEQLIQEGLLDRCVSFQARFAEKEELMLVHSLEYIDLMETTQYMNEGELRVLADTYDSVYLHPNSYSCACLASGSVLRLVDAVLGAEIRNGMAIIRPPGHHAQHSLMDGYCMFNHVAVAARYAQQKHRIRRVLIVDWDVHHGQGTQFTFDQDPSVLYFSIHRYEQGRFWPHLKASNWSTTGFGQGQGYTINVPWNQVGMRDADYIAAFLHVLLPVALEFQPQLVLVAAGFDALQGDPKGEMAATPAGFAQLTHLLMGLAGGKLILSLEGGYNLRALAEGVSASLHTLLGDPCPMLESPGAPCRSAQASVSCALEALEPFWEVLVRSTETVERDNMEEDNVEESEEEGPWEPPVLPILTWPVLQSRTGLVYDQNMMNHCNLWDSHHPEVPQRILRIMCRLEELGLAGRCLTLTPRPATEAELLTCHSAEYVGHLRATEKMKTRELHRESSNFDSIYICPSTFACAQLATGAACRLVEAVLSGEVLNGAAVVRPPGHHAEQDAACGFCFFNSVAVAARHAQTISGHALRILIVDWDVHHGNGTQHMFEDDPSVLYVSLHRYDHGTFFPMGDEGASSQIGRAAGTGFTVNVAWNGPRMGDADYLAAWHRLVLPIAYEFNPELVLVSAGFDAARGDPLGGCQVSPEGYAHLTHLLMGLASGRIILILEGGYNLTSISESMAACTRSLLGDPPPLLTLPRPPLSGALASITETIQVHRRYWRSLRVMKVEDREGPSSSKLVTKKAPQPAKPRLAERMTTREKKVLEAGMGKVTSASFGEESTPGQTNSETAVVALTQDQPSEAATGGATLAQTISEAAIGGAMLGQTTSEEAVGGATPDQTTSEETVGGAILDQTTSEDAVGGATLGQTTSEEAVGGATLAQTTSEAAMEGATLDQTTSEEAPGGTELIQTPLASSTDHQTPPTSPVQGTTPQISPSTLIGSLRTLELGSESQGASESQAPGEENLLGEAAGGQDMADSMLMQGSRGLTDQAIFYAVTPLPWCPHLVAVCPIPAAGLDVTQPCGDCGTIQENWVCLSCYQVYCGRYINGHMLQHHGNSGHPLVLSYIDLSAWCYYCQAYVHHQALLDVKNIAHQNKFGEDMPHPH
How it was run: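 HCT116 cells were seeded overnight, then treated at 0.1, 1 and 10 μM for 24 h. Cells were lysed with protein extraction reagent plus EDTA-free protease inhibitors. 30 µg protein per sample was resolved by SDS-PAGE and blotted to nitrocellulose. Ac-α-tubulin and Ac-H3 were probed and detected by ECL.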

Chain of Histone deacetylase 1 (Q13547 whole entry): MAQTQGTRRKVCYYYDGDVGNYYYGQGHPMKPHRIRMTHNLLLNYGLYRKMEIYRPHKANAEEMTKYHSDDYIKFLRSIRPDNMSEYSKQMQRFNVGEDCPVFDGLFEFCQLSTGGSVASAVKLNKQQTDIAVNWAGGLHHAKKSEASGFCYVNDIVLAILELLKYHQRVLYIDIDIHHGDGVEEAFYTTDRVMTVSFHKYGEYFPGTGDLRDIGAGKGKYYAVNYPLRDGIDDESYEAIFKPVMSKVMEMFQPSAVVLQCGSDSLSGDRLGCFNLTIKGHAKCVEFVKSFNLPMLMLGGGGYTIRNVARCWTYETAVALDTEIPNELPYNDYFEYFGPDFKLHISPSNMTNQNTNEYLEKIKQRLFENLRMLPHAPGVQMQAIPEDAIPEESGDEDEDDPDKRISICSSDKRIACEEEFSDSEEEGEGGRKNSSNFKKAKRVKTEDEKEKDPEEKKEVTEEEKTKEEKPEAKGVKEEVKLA

IC50 (Histone deacetylase 1) | IC50 (RPMI-8226 [6]) | SMILES | growth at 10 µM (DU-145) | growth at 10 µM (OVCAR-3) | growth at 10 µM (SNB-75) | growth at 10 µM (LOX IMVI) | growth at 10 µM (786-0) | growth at 10 µM (SW-620) | growth at 10 µM (RPMI-8226 [3]) | growth at 10 µM (NCI-H322M) | growth at 10 µM (COLO 205) | growth at 10 µM (A498) | growth at 10 µM (T47D) | growth at 10 µM (HCC 2998) | growth at 10 µM (NCI/ADR-RES) | growth at 10 µM (SF-295) | growth at 10 µM (MDA-MB-231) | other results
9.64 µM | 11.7 µM | O=C(NO)c1ccc(CN2CC(=O)N(Cc3ccccc3)[C@H](Cc3ccccc3)C2=O)cc1 | 87% | 79.7% | 69.4% | 93.2% | 94.8% | 94.1% | 58.6% | 89.5% | 89.2% | 67.4% | 69.1% | 85.9% | 94.5% | 100% | 95.2% | IC50 (A549 [1]): 8.17 µM; half-life at 0.5 µM [2]: 9.7 h; growth at 10 µM (OVCAR-4): 66.5%; Ratio IC50 (Homo sapiens [4]): 981; CI (A549 [5]): 0.676; Ratio IC50 (Homo sapiens [7]): 15
8.02 µM | 33.2 µM | O=C1CN(Cc2ccc(C(=O)NO)cc2)C(=O)[C@@H](Cc2c[nH]c3ccccc23)N1 | 107% | 104% | 94.5% | 106% | 83% | 103% | 104% | 99.1% | 120% | 85% | 87.3% | 103% | 104% | 105% | 107% | IC50 (Histone deacetylase 5): 4.37 µM; IC50 (Histone deacetylase 4): 5.62 µM; IC50 (Histone deacetylase 11): 1.8 µM; IC50 [8]: 0.105 µM; inhibition [9]: inactive; growth at 10 µM (NCI-H226): 97.6%; IC50 (Histone deacetylase 9): 2.56 µM; inhibition [10]: Dose-Dependent Effect
